Screens as filed in PubChem.
CHO parental Ca: ATP-evoked calcium signal inhibitors, parental CHO, primary screen, counter-screen for OX1R antagonist project, cell-based, fluorescence, Fluo-8 calcium dye | 330,000 tested, 0.63% active | inhibition, % at 5.6 µM | parental CHO-K1, ATP-induced calcium, Fluo-8 fluorescence;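 active means inhibition above that plate's mean sample inhibition plus 3 SD, cut at about 26% in these data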
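Measured by: calcium-sensitive Fluo-8 fluorescence / Test system: CHO parental line / Controls: ATP-challenged DMSO wells low, unchallenged DMSO wells high / Measure: % inhibition / Compound: single nominal dose of 5.6 µM per compound / Replicates: single well per compound, no replicates / Reagent: ATP as calcium-mobilizing challenge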
EP2 mod: EP2 receptor modulators, cAMP readout, primary screen, cell-based, HTRF cAMP, PGE2 stimulation | Prostaglandin E2 receptor EP2 subtype (Homo sapiens), P43116 | EP2-expressing cells, cAMP HTRF FRET, PGE2 co-stimulation | induction, % at 25 µM | 260,000 tested, 0.83% active;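 active means compounds whose cAMP rise, as percent of the full-agonist control response, exceeds 60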;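 further: rat C6 glioma line stably carrying human EP2 under a CMV promoter; the protocol text gives 20 µM as final concentration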
OX1R antag-1: antagonists of human orexin 1 receptor (OX1R); 330,000 tested, 1.8% active; OX1R-expressing cells, FRET antagonist read-out; Orexin/Hypocretin receptor type 1 (Homo sapiens), O43613; inhibition, % at 6.6 µM; in the data active means inhibition mostly above about 38%, no sharp cut-off; inactive means mostly below about 40%
EP2 antag: human EP2 receptor antagonists, primary screen, TR-FRET cAMP, C6 glioma cells. Prostaglandin E2 receptor EP2 subtype (Homo sapiens), P43116. C6 glioma cells expressing human EP2; cells stimulated with saturating PGE2. inhibition, % at 25 µM. 260,000 tested, 0.52% active. AID 1422, 2008;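 active means percent inhibition above 40 after rounding to a whole number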;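 further: rat C6 glioma host cells with rolipram phosphodiesterase inhibitor present; the protocol text gives 20 µM as final concentration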
GPR7 antagonist: GPR7 receptor antagonists, primary screen, cell-based, fluorescence, single concentration. AID 1861, 2009. GPR7-expressing cells, fluorescence antagonist assay. inhibition, % at 4.4 µM. 290,000 tested, 1.1% active; in the data active means inhibition above about 16%, passing the limit was not always enough;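 further: cells stimulated with the agonist NPW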
Target sequence (P48145 whole entry, looked up): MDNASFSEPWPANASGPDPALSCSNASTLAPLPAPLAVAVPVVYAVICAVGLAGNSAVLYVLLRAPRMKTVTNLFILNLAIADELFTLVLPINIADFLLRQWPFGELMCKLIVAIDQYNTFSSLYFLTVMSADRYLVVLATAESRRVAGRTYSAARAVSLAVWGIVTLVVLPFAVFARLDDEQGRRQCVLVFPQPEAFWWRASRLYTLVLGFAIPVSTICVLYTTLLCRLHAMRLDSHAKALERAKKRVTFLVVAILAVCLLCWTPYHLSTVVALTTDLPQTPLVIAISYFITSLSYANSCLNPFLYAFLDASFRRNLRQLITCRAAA
OX1R antag-2: OX1R (HCRTR1) antagonists, primary screen, fluorescence, CHO/OX1R cells, Fluo-8 calcium, orexin A | Orexin/Hypocretin receptor type 1 (Homo sapiens), O43613 | Fluo-8 calcium fluorescence | inhibition, % at 5 µM | 330,000 tested, 0.43% active;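 active means inhibition above its plate's threshold, mean inhibition of all tested compounds on the plate plus 3 SD, cut at about 37% in these data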
EP2 confirm: cAMP induction in EP2, EP4, beta2-AR and parental cells, confirmation, counter-screen for EP2 modulator project, cell-based, five parallel assays, C6 glioma, HEK293; AID 1080, 2008; 1,300 tested, 47% active; cAMP HTRF induction; plus low (about EC15) PGE2 agonist; calls only at 20 µM (by protocol); shares compounds with EP2 mod;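 active means cAMP induction above 50% in the main assay while under 30% in all four parallel counter assays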;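 further: rat C6 glioma cells stably expressing human EP2 receptor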
Large screens that a line does not name were inactive (follow-up assays come after a bar, where shown). Sampled rows, rich in hits. Any-hit rate of the full collection: about 3.7%.

Cc1ccccc1/C=C/c1nc2ccccc2c(=O)n1CCc1ccccc1	EP2 mod 71 | EP2 confirm active
N#Cc1cc(C(=O)c2ccccc2O)cn(-c2nccs2)c1=O	none
O=S(=O)(N1CCCCC1)N1CCN(CC(O)COc2ccc3cc(Br)ccc3c2)CC1 (stereo unspecified)	none
CCOc1ccc(Cl)cc1S(=O)(=O)n1cnc2cc(C)c(C)cc21	EP2 mod 70 | EP2 confirm active
CC1Oc2ccccc2C=C1/C=N/NC(=O)c1ccccc1 (stereo unspecified)	none
CCOC(=O)c1c(NC(=O)c2c(Br)cnn2CC)sc(C)c1C	EP2 mod 73 | EP2 confirm active
COCCn1c(SCC(=O)NC2CCCCC2C)nc2ccccc2c1=O (stereo unspecified)	none (no result: EP2 mod, EP2 antag)
O=[N+]([O-])c1ccc(-n2nnnc2-c2ccccc2)c([N+](=O)[O-])c1	none
CCOC(=O)c1c(NC(=O)c2ccoc2C)sc(C)c1C	EP2 mod 77 | EP2 confirm inactive
O=C(Nc1ccccc1N1CCCCC1)c1ccc(F)cc1	EP2 mod 66 | EP2 confirm active
Cc1nnc(Oc2ccccc2F)c2ccccc12	none
CCCCN(CC)C(=O)/C=C/c1cccc([N+](=O)[O-])c1	none
Cc1cccc(OCC(=O)Nc2ccccc2-c2ccccc2)c1	EP2 mod 70.7 | EP2 confirm active
O=C(CSCc1c(Cl)cccc1Cl)Nc1ccccc1-c1ccccc1	EP2 mod 75.0 | EP2 confirm inactive
c1ccc(Cn2c(-c3ccccc3)nc3nc4ccccc4nc32)cc1	EP2 mod 67 | EP2 confirm active
COc1cc(/C=C/C(=O)O)ccc1O	none (no result: GPR7 antagonist)
COc1ccc(CNc2cc(NCCCO)c([N+](=O)[O-])c3nonc23)cc1	none
CCOC(=O)c1c(C=O)c(C)n(Cc2ccc(C)cc2)c1C	EP2 mod 85.8 | EP2 confirm inactive
C=CCNC(=O)CSc1nc2ccccc2c(=O)n1CCc1ccc(OC)c(OC)c1	none (no result: CHO parental Ca, EP2 mod, OX1R antag-1, EP2 antag, OX1R antag-2)
CCOc1ccccc1NC(=O)c1cc(=O)c2ccccc2o1	none (no result: EP2 mod, EP2 antag)
CC(C)CCn1c(-c2nonc2N)nc2ccccc21	EP2 mod 70 | EP2 confirm inactive
Oc1ccc(Br)cc1-c1cc(-c2ccccc2)n[nH]1	none
COc1ccc(Br)cc1CN1CCN(C(=O)c2cccc(F)c2)CC1	none (no result: EP2 mod, EP2 antag)
CCCn1c(Nc2nc3ccccc3n2C)nc2ccccc21	EP2 mod 70.5 | EP2 confirm inactive
O=S(=O)(C=C(c1ccccc1)c1ccccc1)c1ccccc1	CHO parental Ca 47.9, EP2 mod 76.7, OX1R antag-2 42.9 | EP2 confirm active
Cc1sc(NC(=O)c2ccccc2F)c(CN2CCCCC2)c1C	EP2 mod 84.2 | EP2 confirm inactive
COc1ccc(CCC(=O)Nc2ccc3c(c2)OCO3)cc1	none (no result: EP2 mod, EP2 antag)
NC(=O)C[C@H]1NC(=O)[C@H](CCC(=O)O)NC(=O)c2cc([N+](=O)[O-])cc(I)c2NCCC[C@@H](C(N)=O)NC1=O	none
CCOC(=O)c1ccc(CN(Cc2ccc(C)cc2)S(=O)(=O)c2cccc([N+](=O)[O-])c2)cc1	EP2 mod 65 | EP2 confirm inactive
CCC(C)NC(=O)COc1ccc(Br)c(C)c1 (stereo unspecified)	none
CCOC(=O)c1nc(Nc2ccc(N3CCOCC3)cc2)c2ccccc2n1	none (no result: EP2 mod, EP2 antag)
CC(=O)CSc1nc(-c2cccs2)c(C#N)c(=O)[nH]1	EP2 mod 68 (no result: CHO parental Ca, OX1R antag-1, OX1R antag-2) | EP2 confirm inactive
CCCc1nc(SCC(=O)Nc2ccc(OCC)cc2)c2ccccc2n1	none (no result: CHO parental Ca, OX1R antag-1, GPR7 antagonist, OX1R antag-2)
